Assay [1] in a line: Her2 expression decrease, cell viability multiplex – SKBR3 breast tumor cells, AlphaScreen, ATP viability, primary screen (AID 461;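 active = Her2 level under about 52% in both replicate screens, with viability over 70% of control, limit read from the data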;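 as to Her2 level: lower value means less Her2 protein in the cells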;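 as to viability: percent of carrier control wells set as 100% viability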). The settings on record: SKBR3 Her2 protein level, 18-24 h, measured here: SKBR3 viability, ATP luminescence, at 10 µM. (Alpha assays give light when donor and acceptor beads are brought close together.)
Assay [2] concerns the target Receptor tyrosine-protein kinase erbB-2 (Homo sapiens) (UniProt P04626). The description is as above. The settings on record: 18-24 h, at 10 µM, stronger effect = lower value.
A short description of assay [3]: reduced viability of SK-BR-3 breast cancer cells – cell-based, 24 h, human, pilot screen (AID 572;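 active = viability at or below 10% of carrier control in both of two separate runs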;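 also: compound exposure lasted between 18 and 24 h rather than exactly 24 h; 100% = carrier-treated control wells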). As to conditions: SK-BR-3 viability, CellTiter-Glo luminescence, at 10 µM, stronger effect = lower value.
Assay [4] in a line: HUVEC growth inhibition – cell-based, human, primary screen (AID 575).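 Also: 100% = median of untreated cell wells with 0.1% DMSO on each plate.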 As to conditions: HUVEC proliferation, CellTiter-Glo luminescence, 72 h; at 10 µM; stronger effect = lower value. The method in brief: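 Assay system: primary human umbilical vein endothelial cells / Buffer or medium: endothelial basal medium with 2% FBS plus growth supplements / Compound dosing: one dose, 10 µM final, 0.1% DMSO / Timing: 72 h treatment at 37 °C / Signal: CTG luminescence / Benchmarks: 32 DMSO-only cell-control wells (high), 32 MePR drug-control wells (low) per plate / Plate: collagen-coated 384-well format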
Background: ATP-based viability assays read luminescence as a measure of living cells.

Assay [5] can be described thus: H69AR cell proliferation blockers – human, duplicate replicates, primary screen (AID 580;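 active = viability at or under a set limit in both replicates, limit being median viability minus 3 SD, cut at about 48% in these data, passing the limit was not always enough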;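 also: 100% = mean luminescence of untreated wells and 0% = no signal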). As to conditions: H69AR lung tumor cells viability, ATP luminescence, 72 h; at 10 µM; stronger effect = lower value.
The nature of assay [6]: MRP1 drug-resistance reversers in H69AR cells – cell-based, doxorubicin co-treatment, pilot screen (AID 601;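 active = viability loss from added drug above about 55%, and viability with drug at most 40%, in both replicates, limit read from the data, passing the limit was not always enough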). The settings on record: CellTiter-Glo, 72 h, at 10 µM; for differential viability (reversal): stronger effect = higher value.
Assay [7] can be described thus: yeast transport mutant growth inhibition pilot in 384-well plates, post-Golgi transport modulator project (AID 636; in the data active = inhibition above about 31%). As to conditions: absorbance 615 nm, about 18 h, stronger effect = higher value.
Assay [8] in a line: growth suppression of yeast trafficking mutant, preliminary HTS, modulators of trafficking downstream of Golgi apparatus project, 1536-format plate, OD 615 nm (AID 637; in the data active = inhibition above about 30%). The settings on record: yeast transport mutant growth, absorbance 615 nm, 18 h; stronger effect = higher value.
Where [9] appears, read: H69AR cells + 2 uM doxorubicin, measured here: viability with 2 uM doxorubicin, stronger effect = lower value.
Setting [10] is: H69AR cells, compound alone cytotoxicity.

By viability is commonly meant a read-out of living cells in per cent, often relative to untreated cells. By inhibition is commonly meant the change of the read-out against control, counted positive when it falls.

Activity calls are given as the source filed them.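 The calls were made as follows, unless noted: active = viability at or below 30% in both replicate assays; inconclusive = viability at or below 30% in just one of the two assays; inactive = the rest.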

Chain of Receptor tyrosine-protein kinase erbB-2 (Homo sapiens) (P04626 whole entry, looked up): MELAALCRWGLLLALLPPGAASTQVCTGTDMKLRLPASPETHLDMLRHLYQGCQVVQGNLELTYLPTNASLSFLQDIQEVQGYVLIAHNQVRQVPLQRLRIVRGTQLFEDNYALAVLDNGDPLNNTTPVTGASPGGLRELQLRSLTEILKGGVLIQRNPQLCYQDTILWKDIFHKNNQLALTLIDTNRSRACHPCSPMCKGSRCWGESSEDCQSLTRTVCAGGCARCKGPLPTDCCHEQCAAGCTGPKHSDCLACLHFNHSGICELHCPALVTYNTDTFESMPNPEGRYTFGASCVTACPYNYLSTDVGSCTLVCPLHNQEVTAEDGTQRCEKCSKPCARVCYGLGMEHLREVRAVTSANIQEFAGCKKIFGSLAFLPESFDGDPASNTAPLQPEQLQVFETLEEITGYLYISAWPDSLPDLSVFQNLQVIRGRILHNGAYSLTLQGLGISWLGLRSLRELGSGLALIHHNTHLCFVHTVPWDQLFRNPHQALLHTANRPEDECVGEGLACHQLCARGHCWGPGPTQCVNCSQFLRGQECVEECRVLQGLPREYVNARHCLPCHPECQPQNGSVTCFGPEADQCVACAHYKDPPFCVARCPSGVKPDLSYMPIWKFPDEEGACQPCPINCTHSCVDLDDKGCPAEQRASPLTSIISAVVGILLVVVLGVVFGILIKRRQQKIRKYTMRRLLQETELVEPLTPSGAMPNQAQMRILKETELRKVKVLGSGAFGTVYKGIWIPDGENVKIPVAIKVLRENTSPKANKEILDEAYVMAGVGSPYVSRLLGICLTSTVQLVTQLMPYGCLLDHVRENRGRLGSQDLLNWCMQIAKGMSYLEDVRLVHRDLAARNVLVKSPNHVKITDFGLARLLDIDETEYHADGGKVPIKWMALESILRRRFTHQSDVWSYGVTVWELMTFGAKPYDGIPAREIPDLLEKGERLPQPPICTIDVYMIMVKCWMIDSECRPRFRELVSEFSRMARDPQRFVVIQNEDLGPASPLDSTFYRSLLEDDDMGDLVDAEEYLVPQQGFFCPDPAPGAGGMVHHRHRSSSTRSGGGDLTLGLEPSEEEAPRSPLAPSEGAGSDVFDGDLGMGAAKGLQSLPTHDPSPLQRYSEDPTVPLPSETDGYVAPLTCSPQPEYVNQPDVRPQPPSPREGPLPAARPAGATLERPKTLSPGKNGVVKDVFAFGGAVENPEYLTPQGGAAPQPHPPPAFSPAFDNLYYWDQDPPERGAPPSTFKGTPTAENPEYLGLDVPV

`Nc1nc(CSc2nc3ccccc3[nH]2)nc(N2CCOCC2)n1`: the viability was 96% in assay [1]; 96% (inactive) in assay [3]; 109% (inactive) in assay [4]; 92.8% (inactive) in assay [5]; 91.9% in assay [6] (setting [9]); 92.8% in assay [6] (setting [10]). For the same compound, in assay [2], the Her2 level was 100% (inactive). The differential viability (reversal) in assay [6] (H69AR cells + 2 uM doxorubicin) is 0.96% (inactive). The inhibition in assay [7] was -0.13% (inactive); in assay [8] it was -3.83% (inactive).

As to `COc1ccc(CN(C(=O)c2ccccc2OC)C2CCS(=O)(=O)C2)cc1` (stereo not given), the viability in assay [1] is 95%; in assay [3] it was 95% (inactive); in assay [4] it was 115% (inactive); in assay [5], 96.8% (inactive); in assay [6] (setting [9]), 89.8%; in assay [6] (setting [10]), 96.8%. Also, the Her2 level in assay [2] was 90.5% (inactive). Further, the differential viability (reversal) in assay [6] (H69AR cells + 2 uM doxorubicin) is 7.03% (inactive). The inhibition in assay [7] is -0.53% (inactive); in assay [8], 9.34% (inactive).

As to `CC(C)(C)n1nnnc1C(c1cccc(C#N)c1)N1CCC(Cc2ccccc2)CC1` (stereo not given), the viability in assay [1] is 87.5%; in assay [3], 87.5% (inactive); in assay [4], 114% (inactive); in assay [5], 86.1% (inactive); in assay [6] (setting [9]) it was 86.6%; in assay [6] (setting [10]), 86.1%. Also, in assay [2], the Her2 level was 86% (inactive). Besides, in assay [6] (H69AR cells + 2 uM doxorubicin), the differential viability (reversal) was -0.44% (inactive). For the same compound, the inhibition in assay [7] was -0.79% (inactive); in assay [8], 1.77% (inactive).

Regarding `COc1ccccc1C(=O)Nc1ccc(N2CCN(Cc3ccccc3)CC2)cc1`, the viability in assay [1] was 81.5%; in assay [3], 81.5% (inactive); in assay [4] it was 66.8% (inactive); in assay [5] it was 89.6% (inactive); in assay [6] (setting [9]) it was 87.5%; in assay [6] (setting [10]), 89.6%. Further, in assay [2], the Her2 level is 75.5% (inactive). Besides, the differential viability (reversal) in assay [6] (H69AR cells + 2 uM doxorubicin) is 2.1% (inactive). For the same compound, the inhibition was -5.2% (inactive) in assay [7] and 1.97% (inactive) in assay [8].

As for `COC(=O)c1cn(-c2ccccc2)nc1C(=O)OC`, the viability is 93.5% in assay [1]; 93.5% (inactive) in assay [3]; 91% (inactive) in assay [4]; 97.8% (inactive) in assay [5]; 86.9% in assay [6] (setting [9]); 97.8% in assay [6] (setting [10]). For the same compound, the Her2 level in assay [2] is 89.5% (inactive). Also, in assay [6] (H69AR cells + 2 uM doxorubicin), the differential viability (reversal) was 10.9% (inactive). The figures for the inhibition in assay [7] and in assay [8] were -4.8% (inactive) and -1.97% (inactive), respectively.

For the compound `O=C(NCc1ccccc1)N[C@@H](Cc1ccccc1)C(=O)O`, the viability in assay [1] is 96%; in assay [3], 96% (inactive); in assay [4], 106% (inactive); in assay [5], 92.6% (inactive); in assay [6] (setting [9]), 89.2%; in assay [6] (setting [10]) it was 92.6%. Besides, the Her2 level in assay [2] was 95% (inactive). Also, in assay [6] (H69AR cells + 2 uM doxorubicin), the differential viability (reversal) is 3.32% (inactive). In addition, the inhibition in assay [7] is -2.86% (inactive); in assay [8], 3.5% (inactive).

Turning to `O=C(Nc1ccc(SC(F)F)cc1)c1ccc2nccnc2c1`, the viability in assay [1] is 91.5%; in assay [3], 91.5% (inactive); in assay [4] it was 67% (inactive); in assay [5] it was 92.1% (inactive); in assay [6] (setting [9]), 89.4%; in assay [6] (setting [10]), 92.1%. The Her2 level in assay [2] is 77.5% (inactive). In assay [6] (H69AR cells + 2 uM doxorubicin), the differential viability (reversal) was 2.67% (inactive). Moreover, the figures for the inhibition in assay [7] and in assay [8] were -2.53% (inactive) and -2.54% (inactive), respectively.

In the case of `Brc1ccc(C2=Nn3c(nnc3-c3ccncc3)SC2)cc1`, the viability in assay [1] is 94.5%; in assay [3], 94.5% (inactive); in assay [4] it was 82.8% (inactive); in assay [5], 77.1% (inactive); in assay [6] (setting [9]) it was 91.4%; in assay [6] (setting [10]), 77.1%. Further, in assay [2], the Her2 level was 79.5% (inactive). Further, the differential viability (reversal) in assay [6] (H69AR cells + 2 uM doxorubicin) was -14.3% (inactive). Also, the inhibition is -2.89% (inactive) in assay [7] and -0.36% (inactive) in assay [8].

As to `C=CCSc1nc2c(c(=O)[nH]c(=O)n2C)n1CC`, the viability is 78.5% in assay [1]; 78.5% (inactive) in assay [3]; 85.7% (inactive) in assay [4]; 93.2% (inactive) in assay [5]; 85.3% in assay [6] (setting [9]); 93.2% in assay [6] (setting [10]). For the same compound, the Her2 level in assay [2] was 74% (inactive). Also, in assay [6] (H69AR cells + 2 uM doxorubicin), the differential viability (reversal) is 7.82% (inactive). The results for the inhibition in assay [7] and in assay [8] were -5.54% (inactive) and -3.11% (inactive), respectively.

For `CN(C)c1cccc(C(=O)OCC(=O)NCc2ccco2)c1`, the viability in assay [1] was 102%; in assay [3], 102% (inactive); in assay [4], 87% (inactive); in assay [5] it was 86.2% (inactive); in assay [6] (setting [9]) it was 78.6%; in assay [6] (setting [10]) it was 86.2%. Also, in assay [2], the Her2 level was 86.5% (inactive). Besides, in assay [6] (H69AR cells + 2 uM doxorubicin), the differential viability (reversal) was 7.69% (inactive). Moreover, the inhibition is -4.81% (inactive) in assay [7] and -2.22% (inactive) in assay [8].

In the case of `CCOC(=O)Cn1nnnc1CN(Cc1ccc(OC)cc1)Cc1cc2cc(C)cc(C)c2[nH]c1=O`, the viability in assay [1] is 95%; in assay [3] it was 95% (inactive); in assay [4] it was 87.3% (inactive); in assay [5] it was 89.4% (inactive); in assay [6] (setting [9]), 74.2%; in assay [6] (setting [10]), 89.4%. Moreover, the Her2 level in assay [2] is 105% (inactive). Moreover, the differential viability (reversal) in assay [6] (H69AR cells + 2 uM doxorubicin) is 15.2% (inactive). The inhibition was -1.32% (inactive) in assay [7] and -0.55% (inactive) in assay [8].

In the case of `CN(C)Cc1cn(CCC(=O)O)c2ccccc12`, the viability in assay [1] was 96%; in assay [3], 96% (inactive); in assay [4], 88.5% (inactive); in assay [5], 101% (inactive); in assay [6] (setting [9]) it was 98.2%; in assay [6] (setting [10]), 101%. Moreover, the Her2 level in assay [2] is 106% (inactive). The differential viability (reversal) in assay [6] (H69AR cells + 2 uM doxorubicin) is 2.96% (inactive). The inhibition in assay [7] is -1.22% (inactive); in assay [8], -1.8% (inactive).

In the case of `CC(C)n1c(=NC(=O)c2ccco2)c(C#N)cc2c(=O)n3ccccc3cc21`, the viability in assay [1] was 100%; in assay [3] it was 100% (inactive); in assay [4] it was 84.1% (inactive); in assay [5], 6.44% (active); in assay [6] (setting [9]), 2.43%; in assay [6] (setting [10]) it was 6.44%. Besides, the Her2 level in assay [2] is 106% (inactive). Besides, the differential viability (reversal) in assay [6] (H69AR cells + 2 uM doxorubicin) was 4.01% (inactive). The inhibition is 3.16% (inactive) in assay [7] and -6.61% (inactive) in assay [8].

Take `Cc1ccc(S(=O)(=O)Cn2nnnc2CN(Cc2ccco2)Cc2cccs2)cc1`: the viability is 91.5% in assay [1]; 91.5% (inactive) in assay [3]; 104% (inactive) in assay [4]; 80.6% (inactive) in assay [5]; 75.9% in assay [6] (setting [9]); 80.6% in assay [6] (setting [10]). For the same compound, the Her2 level in assay [2] is 97.5% (inactive). In addition, the differential viability (reversal) in assay [6] (H69AR cells + 2 uM doxorubicin) is 4.66% (inactive). Also, the inhibition in assay [7] was -5.87% (inactive); in assay [8], -7.87% (inactive).

For `Cc1cc(C)c2oc(=O)cc(CN3CCOCC3)c2c1`, the viability in assay [1] was 102%; in assay [3], 102% (inactive); in assay [4], 87.3% (inactive); in assay [5], 91.4% (inactive); in assay [6] (setting [9]) it was 87.9%; in assay [6] (setting [10]), 91.4%. In addition, the Her2 level in assay [2] was 97% (inactive). Also, the differential viability (reversal) in assay [6] (H69AR cells + 2 uM doxorubicin) is 3.58% (inactive). Also, the values for the inhibition in assay [7] and in assay [8] were -6.93% (inactive) and 2.26% (inactive), respectively.

As for `COCCN(C(=O)CNC(=O)c1ccco1)C(C(=O)NC1CCCCC1)c1cccc(OC)c1` (stereo not given), the viability is 96% in assay [1]; 96% (inactive) in assay [3]; 88.1% (inactive) in assay [4]; 102% (inactive) in assay [5]; 89.6% in assay [6] (setting [9]); 102% in assay [6] (setting [10]). Further, the Her2 level in assay [2] was 103% (inactive). In addition, in assay [6] (H69AR cells + 2 uM doxorubicin), the differential viability (reversal) was 12.6% (inactive). The values for the inhibition in assay [7] and in assay [8] were -1.3% (inactive) and -1.17% (inactive), respectively.

The record behind these values is PubChem BioAssay.
